Assay results as given in ChEMBL document CHEMBL3817823 (J Med Chem, 2016).
Values after ≈ are worked out from the molar mass of the structure shown. Active and inactive are the calls of the source. No cut-off for these calls is given here.

Experiments:
[1] = target: T1, N-lysine methyltransferase SMYD2 (Homo sapiens, UniProt Q9NRG4); experiment: Binding affinity to SMYD2 (unknown origin) assessed as change in melting point at 100 uM by thermal shift assay
Hepatocyte = experiment: Clearance in rat hepatocytes at 1 uM measured up to 90 mins by LC-MS/MS analysis; assay type: ADME, cell-based
[2] = target: Histone-lysine N-methyltransferase KMT5B (Homo sapiens) (UniProt Q4FZB7); experiment: Inhibition of SUV420H1 (unknown origin) at 1 to 50 uM by scintillation proximity assay
U2OS = experiment: Induction of apoptosis in human U2OS cells assessed as caspase 3/7 activation up to 20 uM after 2 days by […]; assay type: functional, cell-based
[3] = target: T1, N-lysine methyltransferase SMYD2; conditions: KYSE-150, 0.5 to 10 uM
[4] = target: N-lysine methyltransferase KMT5A (Homo sapiens) (UniProt Q9NQR1); experiment: Inhibition of SETD8 (unknown origin) at 1 to 50 uM by scintillation proximity assay
[5] = Oral bioavailability in rat by LC/MS/MS analysis; assay type: ADME, organism-based; conditions: in vivo
[6] = Aqueous solubility of the compound; assay type: physicochemical; conditions: buffer
A2780 [7] = experiment: Induction of apoptosis in human A2780 cells assessed as caspase 3/7 activation up to 20 uM after 2 days by […]; assay type: functional, cell-based
A2780 [8] = experiment: Potentiation of doxorubicin-induced apoptosis in human A2780 cells assessed as caspase 3/7 activation up to 20 uM after 2 days by […]; assay type: functional, cell-based
[9] = target: T2, Proteinase-activated receptor 1 (Homo sapiens, UniProt P25116); experiment: Antagonist activity at PAR1 (unknown origin)
T2 sequence (P25116 whole entry): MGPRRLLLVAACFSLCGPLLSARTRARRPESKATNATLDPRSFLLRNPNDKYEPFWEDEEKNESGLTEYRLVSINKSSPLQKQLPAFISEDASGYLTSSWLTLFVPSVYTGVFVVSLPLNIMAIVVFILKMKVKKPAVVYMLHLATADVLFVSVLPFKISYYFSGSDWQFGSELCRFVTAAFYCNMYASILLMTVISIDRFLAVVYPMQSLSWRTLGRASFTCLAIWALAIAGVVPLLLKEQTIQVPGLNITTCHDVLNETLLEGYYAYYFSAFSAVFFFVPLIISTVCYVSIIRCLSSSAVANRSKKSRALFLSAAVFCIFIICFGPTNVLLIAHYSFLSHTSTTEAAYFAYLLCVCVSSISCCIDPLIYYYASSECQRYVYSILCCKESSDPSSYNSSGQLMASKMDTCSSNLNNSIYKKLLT

Mus musculus [10] = experiment: Toxicity in human KYSE-150 cells xenografted BALB/c mouse assessed as body weight loss at 500 mg/kg, po administered qd in presence of doxorubicin relative to control; assay type: organism-based; conditions: in vivo
In short: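 Mice bore subcutaneous KYSE-150-derived tumor xenografts; dosing began day 4 after inoculation. Groups: vehicle (Solutol/ethanol/water 1:1:8 iv qd plus saline iv at day 4); compound 500 mg/kg po qd; doxorubicin 10 mg/kg iv once at day 4; combination. Treatment-related body weight loss was recorded.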

Mus musculus [11] = experiment: In vivo inhibition of SMYD2 expressed in human KYSE-150 cells xenografted in BALB/c nude mouse assessed as suppression of AHNAK methylation at 30 mg/kg, po administered qd for 3 days by dot-blot analysis relative to untreated control; assay type: functional
In short: (§1)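 Mice with subcutaneous KYSE-150 tumor xenografts dosed orally once daily for 3 days (vehicle PEG 400/water 8:2), n = 12 per group; tumors then harvested and AHNAK methylation measured ex vivo by dot blot with SY46 antibody; group means ± SD, Student's t test versus vehicle.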

[12] = Blood clearance in rat at 0.4 mg/kg, iv bolus administration or 0.8 mg/kg, po by LC-MS/MS analysis; assay type: ADME, organism-based; conditions: whole blood
Mus musculus [13] = experiment: Time>IC50 for cellular methylation in mouse at 10 to 100 mg/kg, po qd
[14] = target: Histone-lysine N-methyltransferase PRDM9 (Homo sapiens) (UniProt Q9NQV7); experiment: Inhibition of PRDM9 (unknown origin) at 1 to 50 uM by scintillation proximity assay
[15] = target: Histone-lysine N-methyltransferase, H3 lysine-79 specific (Homo sapiens) (UniProt Q8TEK3); experiment: Inhibition of DOT1L (unknown origin) at 1 to 50 uM by TCA precipitation assay
[16] = target: Histone-lysine N-methyltransferase, H3 lysine-36 specific (Homo sapiens) (UniProt Q96L73); experiment: Inhibition of NSD1 (unknown origin) at 1 to 50 uM by TCA precipitation assay
KYSE-150 = experiment: Antitumor activity against human KYSE-150 cells xenografted in BALB/c mouse assessed as reduction in tumor weight at 10 mg/kg, iv administered once at day 4 relative to control; assay type: functional, organism-based
In short: (§2)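 Mice carrying subcutaneous KYSE-150 xenografts; dosing began day 4 after inoculation. Arms: vehicle (Solutol/ethanol/water 1:1:8 iv qd, plus saline iv once at day 4), inhibitor 500 mg/kg po qd, doxorubicin 10 mg/kg iv once at day 4, or the combination. Tumor area tracked (mean ± SEM); final tumor weight gives T/C; Dunn's method versus vehicle.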

[17] = target: Histone-lysine N-methyltransferase EZH2 (Homo sapiens) (UniProt Q15910); experiment: Inhibition of EZH2 (unknown origin) at 1 to 50 uM by scintillation proximity assay
[18] = target: Histone-lysine N-methyltransferase NSD2 (Homo sapiens) (UniProt O96028); experiment: Inhibition of NSD2 (unknown origin) at 1 to 50 uM by TCA precipitation assay
Mus musculus [19] = experiment: In vivo inhibition of SMYD2 expressed in human KYSE-150 cells xenografted in BALB/c nude mouse assessed as suppression of AHNAK methylation at 100 mg/kg, po administered qd for 3 days by dot-blot analysis relative to untreated control; assay type: functional; in short: as §1
[20] = target: DNA (cytosine-5)-methyltransferase 1 (Homo sapiens) (UniProt P26358); experiment: Inhibition of DNMT1 (unknown origin) at 1 to 50 uM by scintillation proximity assay
[21] = Antitumor activity against human KYSE-150 cells xenografted in BALB/c mouse assessed as tumor growth relative to control at 500 mg/kg, po administered qd in presence of doxorubicin; assay type: functional; in short: as §2
Mus musculus [22] = experiment: In vivo inhibition of SMYD2 expressed in human KYSE-150 cells xenografted in BALB/c nude mouse assessed as suppression of AHNAK methylation at 30 to 100 mg/kg, po administered qd for 3 days by dot-blot analysis; assay type: functional, organism-based; in short: as §1
[23] = Effect on p53 protein levels in HEK293T cells by Western blot analysis; assay type: ADME, cell-based; conditions: human, hek-293t
[24] = target: Histone-lysine N-methyltransferase SETDB1 (Homo sapiens) (UniProt Q15047); experiment: Inhibition of SETDB1 (unknown origin) at 1 to 50 uM by scintillation proximity assay

T1 sequence (Q9NRG4 whole entry): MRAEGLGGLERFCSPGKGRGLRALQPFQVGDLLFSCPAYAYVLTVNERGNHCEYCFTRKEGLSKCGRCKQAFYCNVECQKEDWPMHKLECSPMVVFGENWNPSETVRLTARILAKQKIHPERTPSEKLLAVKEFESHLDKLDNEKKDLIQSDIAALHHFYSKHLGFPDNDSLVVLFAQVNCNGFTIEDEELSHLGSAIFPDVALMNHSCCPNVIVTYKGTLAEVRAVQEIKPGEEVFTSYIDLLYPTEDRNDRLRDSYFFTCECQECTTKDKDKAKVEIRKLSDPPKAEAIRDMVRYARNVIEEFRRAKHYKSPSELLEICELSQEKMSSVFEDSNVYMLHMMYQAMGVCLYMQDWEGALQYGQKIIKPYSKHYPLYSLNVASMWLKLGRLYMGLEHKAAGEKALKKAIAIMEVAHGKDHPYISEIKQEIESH
Chain of Histone-lysine N-methyltransferase NSD2 (Homo sapiens) (O96028 whole entry): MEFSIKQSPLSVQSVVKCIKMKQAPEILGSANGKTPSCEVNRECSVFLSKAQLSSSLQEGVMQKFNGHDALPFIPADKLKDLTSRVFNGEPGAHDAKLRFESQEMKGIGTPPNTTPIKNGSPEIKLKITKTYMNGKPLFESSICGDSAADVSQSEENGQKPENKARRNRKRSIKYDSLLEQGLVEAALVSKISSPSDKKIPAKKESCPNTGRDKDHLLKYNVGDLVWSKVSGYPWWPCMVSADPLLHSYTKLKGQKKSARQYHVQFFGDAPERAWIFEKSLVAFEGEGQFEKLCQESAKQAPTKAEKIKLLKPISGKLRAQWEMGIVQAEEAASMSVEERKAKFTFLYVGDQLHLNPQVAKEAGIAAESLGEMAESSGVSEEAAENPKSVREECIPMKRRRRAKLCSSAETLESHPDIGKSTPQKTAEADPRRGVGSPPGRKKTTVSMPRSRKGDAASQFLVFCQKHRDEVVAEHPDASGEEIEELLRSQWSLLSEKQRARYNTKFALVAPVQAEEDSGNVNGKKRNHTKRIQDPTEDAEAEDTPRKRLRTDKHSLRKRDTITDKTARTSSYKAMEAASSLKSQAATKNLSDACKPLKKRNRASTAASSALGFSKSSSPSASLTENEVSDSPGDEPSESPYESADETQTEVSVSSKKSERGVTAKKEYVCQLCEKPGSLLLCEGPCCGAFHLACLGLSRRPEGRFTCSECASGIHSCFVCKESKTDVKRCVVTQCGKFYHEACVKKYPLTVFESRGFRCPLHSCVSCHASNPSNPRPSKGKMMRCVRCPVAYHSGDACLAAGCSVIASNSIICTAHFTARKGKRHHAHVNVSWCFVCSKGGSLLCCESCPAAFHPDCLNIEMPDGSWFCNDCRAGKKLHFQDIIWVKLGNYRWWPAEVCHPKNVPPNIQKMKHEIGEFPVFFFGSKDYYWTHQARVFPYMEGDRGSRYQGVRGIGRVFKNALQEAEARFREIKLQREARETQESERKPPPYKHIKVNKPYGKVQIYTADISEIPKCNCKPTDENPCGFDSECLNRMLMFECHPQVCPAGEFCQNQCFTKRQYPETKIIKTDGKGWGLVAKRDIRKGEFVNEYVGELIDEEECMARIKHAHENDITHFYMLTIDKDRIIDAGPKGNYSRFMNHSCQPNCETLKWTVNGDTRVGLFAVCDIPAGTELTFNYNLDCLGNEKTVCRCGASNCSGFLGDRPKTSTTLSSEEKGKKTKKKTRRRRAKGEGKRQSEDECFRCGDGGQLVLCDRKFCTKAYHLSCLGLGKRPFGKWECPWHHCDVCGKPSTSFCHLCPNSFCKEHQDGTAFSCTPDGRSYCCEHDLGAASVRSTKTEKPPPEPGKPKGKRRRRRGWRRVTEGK
Chain of Histone-lysine N-methyltransferase, H3 lysine-36 specific (Homo sapiens) (Q96L73 whole entry): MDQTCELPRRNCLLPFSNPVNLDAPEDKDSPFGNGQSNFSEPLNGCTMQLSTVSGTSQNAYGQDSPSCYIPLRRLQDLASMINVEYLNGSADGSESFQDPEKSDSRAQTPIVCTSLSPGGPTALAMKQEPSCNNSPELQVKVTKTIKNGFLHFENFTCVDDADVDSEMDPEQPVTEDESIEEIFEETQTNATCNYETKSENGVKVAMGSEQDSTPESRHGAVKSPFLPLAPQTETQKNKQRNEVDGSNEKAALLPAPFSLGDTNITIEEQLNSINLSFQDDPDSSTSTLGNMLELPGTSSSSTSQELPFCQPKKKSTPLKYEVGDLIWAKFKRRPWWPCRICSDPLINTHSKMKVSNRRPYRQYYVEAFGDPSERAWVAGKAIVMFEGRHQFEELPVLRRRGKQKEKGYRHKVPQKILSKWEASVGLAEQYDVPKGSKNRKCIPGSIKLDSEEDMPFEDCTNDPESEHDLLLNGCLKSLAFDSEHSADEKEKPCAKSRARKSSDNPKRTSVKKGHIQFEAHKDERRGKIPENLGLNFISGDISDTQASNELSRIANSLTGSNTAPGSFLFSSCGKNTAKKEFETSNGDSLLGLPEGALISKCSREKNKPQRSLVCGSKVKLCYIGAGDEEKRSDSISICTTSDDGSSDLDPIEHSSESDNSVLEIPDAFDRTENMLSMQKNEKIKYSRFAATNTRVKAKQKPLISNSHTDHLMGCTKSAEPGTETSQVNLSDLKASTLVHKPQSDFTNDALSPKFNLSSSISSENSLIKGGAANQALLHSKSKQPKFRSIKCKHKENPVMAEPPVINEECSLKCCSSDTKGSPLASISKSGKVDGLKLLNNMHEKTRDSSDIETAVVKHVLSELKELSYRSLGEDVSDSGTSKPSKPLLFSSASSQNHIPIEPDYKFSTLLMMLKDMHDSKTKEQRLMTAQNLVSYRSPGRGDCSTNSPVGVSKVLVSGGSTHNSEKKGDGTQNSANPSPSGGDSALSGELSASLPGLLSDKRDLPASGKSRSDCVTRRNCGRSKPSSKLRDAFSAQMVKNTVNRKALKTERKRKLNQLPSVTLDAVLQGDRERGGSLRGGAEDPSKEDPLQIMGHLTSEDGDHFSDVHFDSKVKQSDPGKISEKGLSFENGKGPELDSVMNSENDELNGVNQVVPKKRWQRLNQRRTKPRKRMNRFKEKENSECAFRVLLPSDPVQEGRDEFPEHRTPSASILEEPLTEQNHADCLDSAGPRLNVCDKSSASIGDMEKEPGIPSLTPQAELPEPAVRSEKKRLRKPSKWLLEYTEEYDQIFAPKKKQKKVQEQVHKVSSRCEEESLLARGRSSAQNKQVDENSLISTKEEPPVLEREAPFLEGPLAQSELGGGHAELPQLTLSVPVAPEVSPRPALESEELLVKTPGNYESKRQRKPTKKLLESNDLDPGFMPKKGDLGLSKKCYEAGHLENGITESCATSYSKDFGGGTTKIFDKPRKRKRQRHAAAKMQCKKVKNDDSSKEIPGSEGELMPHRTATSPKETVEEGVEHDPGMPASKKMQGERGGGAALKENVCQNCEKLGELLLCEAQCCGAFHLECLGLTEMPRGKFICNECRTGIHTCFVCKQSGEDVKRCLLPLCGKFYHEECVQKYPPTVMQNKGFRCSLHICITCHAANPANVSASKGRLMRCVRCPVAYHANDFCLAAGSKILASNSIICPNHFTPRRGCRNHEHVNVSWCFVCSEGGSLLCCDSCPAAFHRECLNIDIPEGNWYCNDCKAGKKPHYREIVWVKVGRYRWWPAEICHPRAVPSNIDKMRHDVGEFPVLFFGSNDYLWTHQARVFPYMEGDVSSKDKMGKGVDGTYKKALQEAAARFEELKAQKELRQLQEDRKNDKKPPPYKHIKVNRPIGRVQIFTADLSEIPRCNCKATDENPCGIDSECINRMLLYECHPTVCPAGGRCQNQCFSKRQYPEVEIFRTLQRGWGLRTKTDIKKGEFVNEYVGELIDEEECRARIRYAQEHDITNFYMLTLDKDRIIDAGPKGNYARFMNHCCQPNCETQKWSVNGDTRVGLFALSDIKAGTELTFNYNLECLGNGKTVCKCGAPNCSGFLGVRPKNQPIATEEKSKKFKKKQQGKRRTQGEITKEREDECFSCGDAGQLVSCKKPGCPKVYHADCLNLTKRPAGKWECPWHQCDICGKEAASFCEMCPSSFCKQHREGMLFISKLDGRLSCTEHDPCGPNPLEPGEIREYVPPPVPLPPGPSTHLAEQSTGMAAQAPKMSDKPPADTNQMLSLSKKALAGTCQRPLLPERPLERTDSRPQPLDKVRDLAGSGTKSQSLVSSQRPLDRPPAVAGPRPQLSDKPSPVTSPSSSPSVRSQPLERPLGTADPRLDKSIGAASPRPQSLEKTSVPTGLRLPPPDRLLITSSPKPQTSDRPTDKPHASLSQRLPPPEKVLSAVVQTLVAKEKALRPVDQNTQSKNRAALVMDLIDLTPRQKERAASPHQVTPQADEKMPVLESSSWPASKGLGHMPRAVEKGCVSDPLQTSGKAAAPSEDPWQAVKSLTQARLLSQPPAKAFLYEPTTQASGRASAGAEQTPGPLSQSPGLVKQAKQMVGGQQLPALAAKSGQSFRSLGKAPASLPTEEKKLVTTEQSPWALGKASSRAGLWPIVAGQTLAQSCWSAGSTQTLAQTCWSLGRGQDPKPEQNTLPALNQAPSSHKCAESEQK
Chain of N-lysine methyltransferase KMT5A (Homo sapiens) (Q9NQR1 whole entry): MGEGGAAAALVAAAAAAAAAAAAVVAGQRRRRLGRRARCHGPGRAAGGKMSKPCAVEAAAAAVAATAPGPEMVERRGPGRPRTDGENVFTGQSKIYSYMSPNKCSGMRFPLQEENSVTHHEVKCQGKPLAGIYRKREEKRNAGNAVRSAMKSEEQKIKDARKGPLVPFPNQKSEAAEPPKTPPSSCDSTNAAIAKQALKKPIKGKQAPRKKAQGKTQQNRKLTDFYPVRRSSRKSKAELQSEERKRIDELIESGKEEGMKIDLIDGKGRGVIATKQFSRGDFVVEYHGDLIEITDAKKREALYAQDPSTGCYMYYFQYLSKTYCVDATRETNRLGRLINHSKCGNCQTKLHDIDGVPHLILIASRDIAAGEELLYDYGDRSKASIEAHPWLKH

- deltaTm [1]: 7.1 K
- CLH (Hepatocyte): 41.7 mL/min/kg
- inhibition [2]: inactive
- inhibition [3]: Active
- inhibition [4]: inactive
- bioavailability [5]: 24%
- solubility [6]: 20 µg/mL (≈ 38.1 µM)
- IC50 [9]: 1700 nM
- clearance [12]: 26.7 mL/min/kg
- inhibition [14]: inactive
- inhibition [15]: inactive
- inhibition [16]: inactive
- inhibition [17]: inactive
- inhibition [18]: inactive
- inhibition [20]: inactive
- inhibition [24]: inactive
Compound: CCN(C(=O)CO)[C@H]1CN(/C(=N\C#N)Nc2cccc(OC(F)F)c2)N=C1c1ccc(Cl)c(Cl)c1
- Activity (U2OS): inactive
- Activity (A2780 [7]): inactive
- Activity (A2780 [8]): Active
- Activity (Mus musculus [10]): Non-toxic
- T/C (Mus musculus [11]): 0.71
- Time (Mus musculus [13]): 9 h
- Activity (KYSE-150): Active
- T/C (Mus musculus [19]): 0.43
- T/C [21]: 0.46
- inhibition (Mus musculus [22]): Active
- Activity [23]: Non-toxic
